Common to all, as to assay type: functional
The nature of experiment [1]: Inhibition of sodium arachidonate-induced PGE2 production in human SUM190 cells assessed as PGE2 level per 1000 cells at 0.1 uM preincubated for 2 hrs before sodium arachidonate challenge measured after 2 hrs by competitive EIA (reference value: 6.43 +/- 1.87 pg/mL). The essentials: (§1)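 Cells seeded in triplicate, grown at 37°C, 5% CO2 to 80% confluence, washed with PBS, then given fresh medium with inhibitor (0.1, 1, 10 μM) or DMSO vehicle. After 2 h preincubation at 37°C, sodium arachidonate was added to 10 μM final for 2 h more. Supernatant PGE2 was measured by competitive EIA and normalized to trypsinized cell count (pg/mL/1000 cells). Three runs, mean ± SD.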

The test system of experiment [2] is SUM149PT. In words: Inhibition of sodium arachidonate-induced PGE2 production in human SUM149 cells at 100 nM preincubated for 2 hrs before sodium arachidonate challenge measured after 2 hrs by competitive EIA. Put shortly: as §1
Experiment [3] in a line: Inhibition of sodium arachidonate-induced PGE2 production in human SUM190 cells assessed as PGE2 level per 1000 cells at 1 uM preincubated for 2 hrs before sodium arachidonate challenge measured after 2 hrs by competitive EIA (reference value: 6.43 +/- 1.87 pg/mL). Put shortly: as §1
The nature of experiment [4]: Inhibition of sodium arachidonate-induced PGE2 production in human SUM190 cells assessed as PGE2 level per 1000 cells at 10 uM preincubated for 2 hrs before sodium arachidonate challenge measured after 2 hrs by competitive EIA (reference value: 6.43 +/- 1.87 pg/mL). Put shortly:
as §1

Experiment [5] concerns SUM149PT. In words: Inhibition of sodium arachidonate-induced PGE2 production in human SUM149 cells at 1 uM preincubated for 2 hrs before sodium arachidonate challenge measured after 2 hrs by competitive EIA. The essentials: as §1
Experiment [6] deals with SUM149PT. In words: Inhibition of sodium arachidonate-induced PGE2 production in human SUM149 cells at 10 uM preincubated for 2 hrs before sodium arachidonate challenge measured after 2 hrs by competitive EIA. Put shortly: as §1
The subject of experiment [7] is SUM149PT. In words: Inhibition of sodium arachidonate-induced PGE2 production in human SUM149 cells assessed as PGE2 level per 1000 cells at 1 uM preincubated for 2 hrs before sodium arachidonate challenge measured after 2 hrs by competitive EIA (reference value: 3.15 +/- 0.19 pg/mL). Put shortly: as §1
The test system of experiment [8] is SUM149PT. As to the kind of experiment: Inhibition of sodium arachidonate-induced PGE2 production in human SUM149 cells assessed as PGE2 level per 1000 cells at 10 uM preincubated for 2 hrs before sodium arachidonate challenge measured after 2 hrs by competitive EIA (reference value: 3.15 +/- 0.19 pg/mL). The essentials: as §1
In experiment [9] the test system is SUM149PT. As to the kind of experiment: Inhibition of sodium arachidonate-induced PGE2 production in human SUM149 cells assessed as PGE2 level per 1000 cells at 0.1 uM preincubated for 2 hrs before sodium arachidonate challenge measured after 2 hrs by competitive EIA (reference value: 3.15 +/- 0.19 pg/mL). Put shortly:
as §1

In ChEMBL document CHEMBL1833822, “Efficient synthesis of apricoxib, CS-706, a selective cyclooxygenase-2 inhibitor, and evaluation of inhibition of prostaglandin E2 production in inflammatory breast cancer cells” (2011) one finds Activity and inhibition data, which are given here for 2 compounds.

The inhibition is how much of the control response was suppressed. For `CCOc1ccc(-c2cc(C)cn2-c2ccc(S(N)(=O)=O)cc2)cc1` [APRICOXIB], the Activity in experiment [1] was 2.1 pg/mL; in experiment [3], 0.5 pg/mL; in experiment [4], 0.22 pg/mL; with SUM149PT [7], 0.28 pg/mL; in the experiment with SUM149PT [8] it was 0.11 pg/mL; in the experiment with SUM149PT [9] it was 0.97 pg/mL. This compound registered an inhibition at 0.1 µM in the experiment on SUM149PT [2] of 70%. This compound also had an inhibition at 1 µM in the experiment with SUM149PT [5] of 91%. In addition, in the experiment with SUM149PT [6], at 10 µM the inhibition was 97%.
Consider `Cc1ccc(-c2cc(C(F)(F)F)nn2-c2ccc(S(N)(=O)=O)cc2)cc1` [CELECOXIB], for which the Activity worked out at 2.87 pg/mL in experiment [1]; 0.81 pg/mL in [3]; 0.18 pg/mL in experiment [4]; 0.43 pg/mL with SUM149PT [7]; 0.13 pg/mL in the experiment with SUM149PT [8]; 1.19 pg/mL in the experiment on SUM149PT [9].
